Measured values reported in PMC11607387 (Nature Communications, 2024).

Key:
RAW264.7 cells = assay: MTT cytotoxicity on RAW264.7 cells; assay type: cell-based; settings: for cytotoxicity in RAW 264.7 cells: without laser
How it was run: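 RAW264.7 cells seeded at 5 × 10^3/well, grown 24 h, then exposed to preparations across a concentration series. After 4 h, only the laser groups were irradiated (650 nm); all cells were incubated a further 20 h, and viability was read by MTT.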

4T1 cells [1] = assay: Cellular uptake by flow cytometry and fluorescence microscopy; assay type: cell-based, murine; settings: flow cytometry, Ce6 5 μg/mL
How it was run: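 4T1 cells (1 × 10^5/well) grown to 80% confluency, exposed to formulations in serum-free 1640 medium at equal Ce6 (5 μg/mL) for 1, 4 or 12 h, then analysed by flow cytometry (n = 3). For microscopy, cells (2 × 10^5/well) on coverslips grown 36 h to 60% confluency, treated likewise, washed with cold PBS, fixed, DAPI-stained (1 μg/ml, 5 min) and imaged.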

human MMP-2 = molecular target: T1, human MMP-2 (Homo sapiens, UniProt P08253); assay: MMP-2 responsiveness; assay type: biochemical; settings: human MMP-2, 4 and 24 h, 37 °C, MALDI-TOF-MS
T1 sequence (P08253 110-660): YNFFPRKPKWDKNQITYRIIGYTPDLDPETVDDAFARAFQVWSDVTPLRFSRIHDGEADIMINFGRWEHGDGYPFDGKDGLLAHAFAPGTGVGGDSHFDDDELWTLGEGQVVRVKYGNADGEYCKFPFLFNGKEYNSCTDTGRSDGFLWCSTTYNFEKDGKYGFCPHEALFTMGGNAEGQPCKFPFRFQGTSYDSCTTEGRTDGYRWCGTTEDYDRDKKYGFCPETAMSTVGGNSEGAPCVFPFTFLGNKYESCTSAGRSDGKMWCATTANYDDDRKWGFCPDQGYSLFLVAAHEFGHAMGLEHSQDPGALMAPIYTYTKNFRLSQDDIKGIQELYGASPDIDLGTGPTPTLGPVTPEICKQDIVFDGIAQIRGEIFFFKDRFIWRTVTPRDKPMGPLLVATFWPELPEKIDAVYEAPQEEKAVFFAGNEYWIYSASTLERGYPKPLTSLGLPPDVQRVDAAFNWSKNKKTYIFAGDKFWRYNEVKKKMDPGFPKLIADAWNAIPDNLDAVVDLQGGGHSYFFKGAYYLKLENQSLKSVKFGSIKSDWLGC

[2] = DLS size, PDI and zeta potential of nanoparticles; assay type: physicochemical; settings: without dBET6
[3] = tested on: BALB/c nude mice bearing primary tumors of breast cancer; assay: Biodistribution after intravenous injection; assay type: in vivo; settings: 24 h post intravenous injection, ex vivo
How it was run: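 Tumour-bearing BALB/c nude mice, tumours about 200 mm3 roughly 14 days after cell injection, randomised into four groups (n = 4). Ce6-labelled formulations were given intravenously and imaged on IVIS at 1, 2, 4, 8, 12 and 24 h. At 24 h animals were sacrificed; tumours and major organs were imaged ex vivo, fluorescence semi-quantified, then fixed and frozen-sectioned for imaging.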

4T1 cells [4] = assay: Wound healing assay; assay type: cell-based, murine; settings: 24 h, cell motility = 1 - wound area at 24 h/wound area at 0 h
How it was run: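 4T1 monolayers in 12-well plates at 80% confluency were scratched with a 10 μL tip and washed three times with cold PBS, then treated with formulations. Laser groups were irradiated after 4 h. At 24 h, cells were fixed, stained with 0.1% crystal violet, and the scratched area imaged by inverted microscope.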

[5] = tested on: mice bearing 4T1-Luc brain-metastatic tumor; assay: Brain accumulation in brain-metastasis model; settings: ex vivo, 8 h post intravenous injection
How it was run: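 Brain-metastasis model: 4T1-Luc cells (5 × 10^3) implanted stereotactically into right hippocampus. After 10 days, grouped by bioluminescence intensity (n = 4). Formulations given intravenously; IVIS fluorescence imaging at 1, 2, 4 and 8 h. At 8 h, mice sacrificed; brains and major organs imaged ex vivo for fluorescence.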

[6] = tested on: BALB/c nude mice bearing breast cancer; assay: Tumor retention after intra-tumoral injection; assay type: in vivo; settings: 48 h post intra-tumoral injection, ex vivo
How it was run: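 Breast-tumour-bearing BALB/c nude mice received formulations intratumorally. IVIS fluorescence imaging at 5 min and 4, 8, 12, 24, 36 and 48 h post-injection. Tumours and major organs were imaged ex vivo, then fixed, dehydrated and frozen-sectioned for fluorescence imaging.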

Compound | influence on cell viability of RAW264.7 cells (RAW264.7 cells; dBET6 0.25 μg/mL) | fluorescence signal relative to free Ce6 (cellular uptake) (4T1 cells [1]; 1 h) [fold] | fluorescence signal relative to free Ce6 (cellular uptake) (4T1 cells [1]; 4 h) [fold] | fluorescence signal relative to free Ce6 (cellular uptake) (4T1 cells [1]; 12 h) [fold] | molecular mass change after incubation with MMP-2 (human MMP-2) | size of self-assembled nanoparticles [2] | cytotoxicity in RAW 264.7 cells (RAW264.7 cells) | tumor fluorescent signal, fold higher than CFPD [3] [fold] | tumor fluorescent signal, fold higher than CPD [3] [fold] | cell mobility (wound healing) (4T1 cells [4]) [%] | brain fluorescence, fold stronger than CFPD [5] [fold] | brain fluorescence, fold stronger than CPD [5] [fold] | brain fluorescence, fold stronger than Ce6 [5] [fold] | tumor fluorescence intensity, fold stronger than CFPD [6] [fold]
Cc1sc2c(c1C)C(c1ccc(Cl)cc1)=N[C@@H](CC(=O)NCCCCCCCCNC(=O)COc1cccc3c1C(=O)N(C1CCC(=O)NC1=O)C3=O)c1nnc(C)n1-2 (stereo partly shown) [dBET6, reference compound] | no influence on cell viability |  |  |  |  |  |  |  |  |  |  |  |  | 
Ce6-FFRFKGPGLLAGC-PEG-DSPE [CFPD] |  | 5.71 | 3.73 | 3.10 | no significant change in molecular mass | around 90 nm | negligible cytotoxicity |  |  |  |  |  |  | 
Ce6-FFRFKGPLGLAGC-PEG-DSPE [CFMPD] |  | 6.53 | 4.13 | 3.64 | distinct new peaks belonging to the post-enzymatic fragmentation | around 90 nm | negligible cytotoxicity | 1.22 | 1.71 | 37.0 | 1.46 | 2.04 | 2.43 | 1.72
Ce6-PEG3400-DSPE [CPD] |  |  |  |  |  | around 90 nm | negligible cytotoxicity |  |  |  |  |  |  | 
